{"data": "Published values collected from several papers", "matrix": "plasma"}
{"Structure (SMILES)": "CCCCC1=NC2(CCCC2)C(=O)N1Cc1ccc(-c2ccccc2S(=O)(=O)Nc2noc(C)c2C)c(COCC)c1", "species": "human", "route": "oral", "dose": "800 mg", "notes": "single dose, fed, healthy volunteers, tablet", "AUC(0-t)": "169 µg·h/mL"}
{"Structure (SMILES)": "CCNCCCNC/C=C\\CNCCCNCC", "species": "human", "route": "intravenous", "dose": "150 mg", "notes": "patients, infusion", "AUC(0-t)": "0.473 µg·h/mL"}
{"Structure (SMILES)": "COCCOc1cnc2ccn([C@H](C)c3nnc4c(F)cc(-c5cnn(C)c5)cn34)c(=O)c2c1", "species": "human", "route": "oral", "dose": "25 mg", "notes": "multiple doses, once daily, patients", "AUC(0-t)": "5.99 µg·h/mL"}
{"Structure (SMILES)": "COc1cc2c(Nc3ccc(Br)cc3F)ncnc2cc1OCC1CCN(C)CC1", "species": "human", "route": "oral", "dose": "85 mg/m²", "notes": "multiple doses, patients", "AUC(0-t)": "15.5 µg·h/mL"}
{"Structure (SMILES)": "CO[C@@H]1[C@H](OC(=O)N2CC(CCN3CCOCC3)C2)CC[C@]2(CO2)[C@H]1[C@@]1(C)O[C@@H]1CC=C(C)C", "species": "human", "route": "subcutaneous", "dose": "1.2 mg", "notes": "single dose, healthy volunteers", "AUC(0-t)": "0.00545 µg·h/mL"}
{"Structure (SMILES)": "Cc1nc(NC(=O)N2CCC[C@H]2C(N)=O)sc1-c1ccnc(C(C)(C)C(F)(F)F)c1", "species": "human", "route": "oral", "dose": "270 mg", "notes": "patients", "AUC(0-t)": "25.3 µg·h/mL"}
{"Structure (SMILES)": "CCOc1cc2ncc(C#N)c(Nc3ccc(OCc4ccccn4)c(Cl)c3)c2cc1NC(=O)/C=C/[C@H]1CCCN1C", "species": "human", "route": "oral", "dose": "80 mg", "notes": "single dose", "AUC(0-t)": "0.357 µg·h/mL"}
{"Structure (SMILES)": "CCOc1cc([C@@H](CS(C)(=O)=O)N2C(=O)c3cccc(NC(C)=O)c3C2=O)ccc1OC", "species": "human", "route": "oral", "dose": "30 mg", "notes": "single dose, healthy volunteers", "AUC(0-t)": "2.19 µg·h/mL"}
{"Structure (SMILES)": "CC(C)n1cc(C#N)c2cc(-n3cc(C(=O)O)cn3)ccc21", "species": "human", "route": "oral", "dose": "25 mg", "notes": "single dose, fasted, healthy volunteers", "AUC(0-t)": "5.01 µg·h/mL"}
{"Structure (SMILES)": "C[C@@H](Oc1ccc(S(C)(=O)=O)cc1C(=O)N1C[C@@H]2C[C@]2(c2cc(C(F)(F)F)on2)C1)C(F)(F)F", "species": "human", "route": "oral", "dose": "25 mg", "notes": "fed, tablet", "AUC(0-t)": "11 µM·h"}
{"Structure (SMILES)": "NS(=O)(=O)c1ccc(NC(=O)Nc2ccc(F)cc2)cc1", "species": "human", "route": "oral", "dose": "500 mg", "notes": "multiple doses, once daily", "AUC(0-t)": "62.2 µg·h/mL"}
{"Structure (SMILES)": "C[C@@H](Nc1cc(F)cc(F)c1)c1cc(C(=O)N(C)C)cc2c(=O)cc(N3CCOCC3)oc12", "species": "human", "route": "oral", "dose": "360 mg", "notes": "single dose, patients", "AUC(0-t)": "8.35 µg·h/mL"}
{"Structure (SMILES)": "COc1cc(N2CCC(N3CCN(C)CC3)CC2)ccc1Nc1ncnc(Nc2ccccc2S(=O)(=O)C(C)C)n1", "species": "human", "route": "oral", "dose": "200 mg", "notes": "multiple doses, patients", "AUC(0-t)": "9.17 µg·h/mL"}
{"Structure (SMILES)": "FC(F)(F)c1ccc(CNc2ccc(Cc3c[nH]c4ncc(Cl)cc34)cn2)cn1", "species": "human", "route": "oral", "dose": "1200 mg", "notes": "multiple doses, patients", "AUC(0-t)": "29.5 µg·h/mL"}
{"Structure (SMILES)": "CC(C)c1nc(N(C)S(C)(=O)=O)nc(-c2ccc(F)cc2)c1/C=C/[C@@H](O)C[C@@H](O)CC(=O)O", "species": "human", "route": "oral", "dose": "20 mg", "AUC(0-t)": "0.0486 µg·h/mL"}
{"Structure (SMILES)": "Nc1cc(C(F)(F)F)c(-c2cc(N3CCOCC3)nc(N3CCOCC3)n2)cn1", "species": "human", "route": "oral", "dose": "25 mg/day", "notes": "patients", "AUC(0-t)": "2.06 µg·h/mL"}
{"Structure (SMILES)": "O=C(/C=C/c1cccc(S(=O)(=O)Nc2ccccc2)c1)NO", "species": "human", "route": "intravenous", "dose": "1800 mg/m²", "notes": "patients", "AUC(0-t)": "54.7 µg·h/mL"}
{"Structure (SMILES)": "CCO[C@H]1CCN(Cc2c(OC)cc(C)c3[nH]ccc23)[C@H](c2ccc(C(=O)O)cc2)C1", "species": "human", "route": "oral", "dose": "50 mg", "notes": "multiple doses, twice daily, patients", "AUC(0-t)": "8.57 µg·h/mL"}
{"Structure (SMILES)": "CC(C)(O)c1ccccc1-c1ccc2[nH]c(/C=C/c3ccc(C(F)(F)F)cc3)nc2c1", "species": "male human", "route": "oral", "dose": "5 mg", "notes": "single dose, fasted", "AUC(0-t)": "0.35 µg·h/mL"}
{"Structure (SMILES)": "C=CC(=O)N1CCC(Oc2cc3c(Nc4ccc(Cl)c(Cl)c4F)ncnc3cc2OC)CC1", "species": "human", "route": "oral", "dose": "16 mg", "notes": "single dose, fed", "AUC(0-t)": "0.474 µg·h/mL"}
{"Structure (SMILES)": "OC[C@H]1O[C@@H](c2ccc(Cl)c(Cc3ccc(O[C@H]4CCOC4)cc3)c2)[C@H](O)[C@@H](O)[C@@H]1O", "species": "human", "route": "oral", "dose": "10 mg", "notes": "single dose", "AUC(0-t)": "1.63 µM·h"}
{"Structure (SMILES)": "Oc1cc(O)c2c(c1)O[C@@H](c1ccc(O)c(O)c1)[C@@H](O)C2", "species": "human", "route": "oral", "dose": "10 mg", "notes": "single dose", "AUC(0-t)": "0.0046 µg·h/mL"}
{"Structure (SMILES)": "C#Cc1cccc(Nc2ncnc3cc(OCCOC)c(OCCOC)cc23)c1", "species": "human", "route": "oral", "dose": "100 mg", "notes": "patients", "AUC(0-t)": "21.9 µM·h"}
{"Structure (SMILES)": "COc1cc2c(cc1OC)CN(CCc1ccc(NC(=O)c3cc(OC)c(OC)cc3NC(=O)c3cnc4ccccc4c3)cc1)CC2", "species": "human", "route": "intravenous", "dose": "1.5 mg/kg", "notes": "patients", "AUC(0-t)": "10.5 µM·h"}
{"Structure (SMILES)": "C[C@@]1(c2cc(NC(=O)c3ccc(C#N)cn3)ccc2F)C=CSC(N)=N1", "species": "human", "route": "oral", "dose": "150 mg", "notes": "single dose", "AUC(0-t)": "14.3 µg·h/mL"}
{"Structure (SMILES)": "CO[C@H]1CC[C@H](N2C(=O)CNc3ncc(-c4ccc(C(C)(C)O)nc4)nc32)CC1", "species": "human", "route": "oral", "dose": "7.5 mg", "notes": "patients", "AUC(0-t)": "0.319 µg·h/mL"}
{"Structure (SMILES)": "C[C@@H](c1ccc2nccn2c1)n1nnc2ncc(-c3cnn(C)c3)nc21", "species": "human", "route": "oral", "dose": "200 mg", "AUC(0-t)": "3.98 µg·h/mL"}
{"Structure (SMILES)": "COc1ccc([C@@H]2CN(C(=O)[C@@H](O)CO)C[C@@]2(C)[C@@H](C)O)cc1OC1CN(c2ccc(C)cn2)C1", "species": "human", "route": "oral", "dose": "5 mg", "notes": "single dose, healthy volunteers", "AUC(0-t)": "1.59 µg·h/mL"}
